# Test results reported in ChEMBL document CHEMBL4014276, “Diphenylurea derivatives for combating methicillin- and vancomycin-resistant Staphylococcus aureus” (Eur J Med Chem, 2017).
# Calls of active or inactive are those of the source. No cut-off for these calls is given here.
# Key:
# Assay type in all cases: functional
# Staphylococcus aureus [1] = assay: Antibacterial activity against methicillin-resistant Staphylococcus aureus USA100 NRS382 clinical isolate after 20 hrs by broth microdilution method; conditions: USA100 NRS382, 20 h
# Summary of the method: (§1)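 CLSI broth microdilution in cation-adjusted Mueller Hinton broth; compounds serially diluted, triplicate samples; 37 °C, 20 h. MIC read visually as lowest concentration with no visible growth; mean of triplicate determinations reported.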
# Staphylococcus aureus [2] = assay: Antibacterial activity against methicillin-resistant Staphylococcus aureus USA200 NRS383 clinical isolate after 20 hrs by broth microdilution method; conditions: USA200 NRS383, 20 h; summary of the method: as §1
# Staphylococcus aureus [3] = assay: Bactericidal activity against vancomycin-resistant Staphylococcus aureus VRSA4 after 18 hrs by broth microdilution method; conditions: VRSA4, 18 h
# Summary of the method: (§2)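 From MIC wells without visible growth, 5 uL spotted onto Tryptic soy agar, incubated 37 °C for at least 18 h; MBC taken as lowest concentration giving 99.9% growth inhibition.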
# Staphylococcus aureus [4] = assay: Antibacterial activity against methicillin-resistant Staphylococcus aureus USA400 NRS123 clinical isolate preincubated followed by bacterial subculturing for 2 weeks
# Staphylococcus aureus [5] = assay: Antibacterial activity against Staphylococcus aureus RN4220 NRS107 clinical isolate after 20 hrs by broth microdilution method; conditions: RN4220 NRS107, 20 h; summary of the method: as §1
# Staphylococcus aureus [6] = assay: Antibacterial activity against vancomycin-resistant Staphylococcus aureus VRSA10 after 20 hrs by broth microdilution method; conditions: VRSA10, 20 h; summary of the method: as §1
# Staphylococcus aureus [7] = assay: Bactericidal activity against vancomycin-resistant Staphylococcus aureus VRSA10 after 18 hrs by broth microdilution method; conditions: VRSA10, 18 h; summary of the method: as §2
# Staphylococcus aureus [8] = assay: Antibacterial activity against methicillin-resistant Staphylococcus aureus USA300 NRS384 clinical isolate after 20 hrs by broth microdilution method; conditions: USA300 NRS384, 20 h; summary of the method: as §1
# Staphylococcus aureus [9] = assay: Antibacterial activity against methicillin-resistant Staphylococcus aureus USA300 NRS384 clinical isolate preincubated followed by bacterial subculturing for 2 weeks
# Staphylococcus aureus [10] = assay: Bactericidal activity against Staphylococcus aureus RN4220 NRS107 clinical isolate after 18 hrs by broth microdilution method; conditions: RN4220 NRS107, 18 h; summary of the method: as §2
# Staphylococcus aureus [11] = assay: Bactericidal activity against methicillin-resistant Staphylococcus aureus USA200 NRS383 clinical isolate after 18 hrs by broth microdilution method; conditions: USA200 NRS383, 18 h; summary of the method: as §2
# Staphylococcus aureus [12] = assay: Bactericidal activity against methicillin-resistant Staphylococcus aureus USA300 NRS384 clinical isolate after 18 hrs by broth microdilution method; conditions: USA300 NRS384, 18 h; summary of the method: as §2
# Staphylococcus aureus [13] = assay: Bactericidal activity against methicillin-resistant Staphylococcus aureus USA400 NRS123 clinical isolate after 18 hrs by broth microdilution method; conditions: USA400 NRS123, 18 h; summary of the method: as §2
# Staphylococcus aureus [14] = assay: Antibacterial activity against methicillin-resistant Staphylococcus aureus USA400 NRS123 clinical isolate after 20 hrs by broth microdilution method; conditions: USA400 NRS123, 20 h; summary of the method: as §1
# Staphylococcus aureus [15] = assay: Bactericidal activity against methicillin-resistant Staphylococcus aureus USA100 NRS382 clinical isolate after 18 hrs by broth microdilution method; conditions: USA100 NRS382, 18 h; summary of the method: as §2
# Staphylococcus aureus [16] = assay: Antibacterial activity against methicillin-resistant Staphylococcus aureus USA100 NRS382 clinical isolate preincubated followed by bacterial subculturing for 2 weeks
# Staphylococcus aureus [17] = assay: Antibacterial activity against methicillin-resistant Staphylococcus aureus USA200 NRS383 clinical isolate preincubated followed by bacterial subculturing for 2 weeks
# Staphylococcus aureus [18] = assay: Antibacterial activity against vancomycin-resistant Staphylococcus aureus VRSA4 after 20 hrs by broth microdilution method; conditions: VRSA4, 20 h; summary of the method: as §1
smiles,measurement,setting,value
CCCCCCCOc1ccc(NC(=O)Nc2ccc(/C(C)=N/NC(=N)N)cc2)cc1,MIC,Staphylococcus aureus [1],16 µg/mL
same,MIC,Staphylococcus aureus [2],8 µg/mL
same,MBC,Staphylococcus aureus [3],8 µg/mL
same,Activity,Staphylococcus aureus [4],Active
same,MIC,Staphylococcus aureus [5],8 µg/mL
same,MIC,Staphylococcus aureus [6],16 µg/mL
same,MBC,Staphylococcus aureus [7],16 µg/mL
same,MIC,Staphylococcus aureus [8],16 µg/mL
same,Activity,Staphylococcus aureus [9],Active
same,MBC,Staphylococcus aureus [10],8 µg/mL
same,MBC,Staphylococcus aureus [11],8 µg/mL
same,MBC,Staphylococcus aureus [12],16 µg/mL
same,MBC,Staphylococcus aureus [13],16 µg/mL
same,MIC,Staphylococcus aureus [14],16 µg/mL
same,MBC,Staphylococcus aureus [15],16 µg/mL
same,Activity,Staphylococcus aureus [16],Active
same,Activity,Staphylococcus aureus [17],Active
same,MIC,Staphylococcus aureus [18],8 µg/mL
C/C(=N\NC(=N)N)c1ccc(NC(=O)c2ccc3c(c2)OCCN3C)cc1,MIC,Staphylococcus aureus [14],16 µg/mL
CCC(CC)COc1ccc(NC(=O)Nc2ccc(/C(C)=N/NC(=N)N)cc2)cc1,MIC,Staphylococcus aureus [1],128 µg/mL
same,Activity,Staphylococcus aureus [4],Active
same,Activity,Staphylococcus aureus [9],Active
same,Activity,Staphylococcus aureus [16],Active
same,Activity,Staphylococcus aureus [17],Active
CCCOc1ccc(NC(=O)Nc2ccc(/C(C)=N/NC(=N)N)cc2)cc1,MIC,Staphylococcus aureus [1],8 µg/mL
same,MIC,Staphylococcus aureus [2],8 µg/mL
same,MBC,Staphylococcus aureus [3],8 µg/mL
same,Activity,Staphylococcus aureus [4],Active
same,MIC,Staphylococcus aureus [5],8 µg/mL
same,MIC,Staphylococcus aureus [6],8 µg/mL
same,MBC,Staphylococcus aureus [7],16 µg/mL
same,MIC,Staphylococcus aureus [8],8 µg/mL
same,Activity,Staphylococcus aureus [9],Active
same,MBC,Staphylococcus aureus [10],8 µg/mL
same,MBC,Staphylococcus aureus [11],16 µg/mL
same,MBC,Staphylococcus aureus [12],16 µg/mL
same,MBC,Staphylococcus aureus [13],16 µg/mL
same,MIC,Staphylococcus aureus [14],4 µg/mL
same,MBC,Staphylococcus aureus [15],8 µg/mL
same,Activity,Staphylococcus aureus [16],Active
same,Activity,Staphylococcus aureus [17],Active
same,MIC,Staphylococcus aureus [18],8 µg/mL
C/C(=N\NC(=N)N)c1ccc(NC(=O)c2cc(F)c(F)c(F)c2)cc1,MIC,Staphylococcus aureus [14],16 µg/mL
C/C(=N\NC(=N)N)c1ccc(NC(=O)Nc2ccc(OCC3CCC3)cc2)cc1,MIC,Staphylococcus aureus [1],16 µg/mL
same,MIC,Staphylococcus aureus [2],16 µg/mL
same,MBC,Staphylococcus aureus [3],16 µg/mL
same,Activity,Staphylococcus aureus [4],Active
same,MIC,Staphylococcus aureus [5],16 µg/mL
same,MIC,Staphylococcus aureus [6],16 µg/mL
same,MBC,Staphylococcus aureus [7],32 µg/mL
same,MIC,Staphylococcus aureus [8],16 µg/mL
same,Activity,Staphylococcus aureus [9],Active
same,MBC,Staphylococcus aureus [10],16 µg/mL
same,MBC,Staphylococcus aureus [11],32 µg/mL
same,MBC,Staphylococcus aureus [12],16 µg/mL
same,MBC,Staphylococcus aureus [13],32 µg/mL
same,MIC,Staphylococcus aureus [14],16 µg/mL
same,MBC,Staphylococcus aureus [15],16 µg/mL
same,Activity,Staphylococcus aureus [16],Active
same,Activity,Staphylococcus aureus [17],Active
same,MIC,Staphylococcus aureus [18],16 µg/mL
CCCCCCCCCOc1ccc(NC(=O)Nc2ccc(/C(C)=N/NC(=N)N)cc2)cc1,MIC,Staphylococcus aureus [1],32 µg/mL
same,MIC,Staphylococcus aureus [2],16 µg/mL
same,MBC,Staphylococcus aureus [3],16 µg/mL
same,Activity,Staphylococcus aureus [4],Active
same,MIC,Staphylococcus aureus [5],32 µg/mL
same,MIC,Staphylococcus aureus [6],32 µg/mL
same,MBC,Staphylococcus aureus [7],32 µg/mL
same,MIC,Staphylococcus aureus [8],32 µg/mL
same,Activity,Staphylococcus aureus [9],Active
same,MBC,Staphylococcus aureus [10],64 µg/mL
same,MBC,Staphylococcus aureus [11],32 µg/mL
same,MBC,Staphylococcus aureus [12],32 µg/mL
same,MBC,Staphylococcus aureus [13],64 µg/mL
same,MIC,Staphylococcus aureus [14],32 µg/mL
same,MBC,Staphylococcus aureus [15],32 µg/mL
same,Activity,Staphylococcus aureus [16],Active
same,Activity,Staphylococcus aureus [17],Active
same,MIC,Staphylococcus aureus [18],16 µg/mL
C/C(=N\NC(=N)N)c1ccc(NC(=O)c2cc(-c3ccccc3)n(C)n2)cc1,MIC,Staphylococcus aureus [14],> 32 µg/mL
C/C(=N\NC(=N)N)c1ccc(NC(=O)Nc2ccc(OCC(C)C)cc2)cc1,MIC,Staphylococcus aureus [1],8 µg/mL
same,MIC,Staphylococcus aureus [2],4 µg/mL
same,MBC,Staphylococcus aureus [3],8 µg/mL
same,Activity,Staphylococcus aureus [4],Active
same,MIC,Staphylococcus aureus [5],4 µg/mL
same,MIC,Staphylococcus aureus [6],4 µg/mL
same,MBC,Staphylococcus aureus [7],8 µg/mL
same,MIC,Staphylococcus aureus [8],4 µg/mL
same,Activity,Staphylococcus aureus [9],Active
same,MBC,Staphylococcus aureus [10],4 µg/mL
same,MBC,Staphylococcus aureus [11],4 µg/mL
same,MBC,Staphylococcus aureus [12],8 µg/mL
same,MBC,Staphylococcus aureus [13],16 µg/mL
same,MIC,Staphylococcus aureus [14],8 µg/mL
same,MBC,Staphylococcus aureus [15],8 µg/mL
same,Activity,Staphylococcus aureus [16],Active
same,Activity,Staphylococcus aureus [17],Active
same,MIC,Staphylococcus aureus [18],4 µg/mL
C/C(=N\NC(=N)N)c1ccc(NC(=O)Nc2ccc(OCc3ccccc3)cc2)cc1,MIC,Staphylococcus aureus [1],4 µg/mL
same,MIC,Staphylococcus aureus [2],8 µg/mL
same,MBC,Staphylococcus aureus [3],8 µg/mL
same,Activity,Staphylococcus aureus [4],Active
same,MIC,Staphylococcus aureus [5],8 µg/mL
same,MIC,Staphylococcus aureus [6],8 µg/mL
same,MBC,Staphylococcus aureus [7],> 64 µg/mL
same,MIC,Staphylococcus aureus [8],8 µg/mL
same,Activity,Staphylococcus aureus [9],Active
same,MBC,Staphylococcus aureus [10],8 µg/mL
same,MBC,Staphylococcus aureus [11],16 µg/mL
same,MBC,Staphylococcus aureus [12],8 µg/mL
same,MBC,Staphylococcus aureus [13],> 64 µg/mL
same,MIC,Staphylococcus aureus [14],8 µg/mL
same,MBC,Staphylococcus aureus [15],> 128 µg/mL
same,Activity,Staphylococcus aureus [16],Active
same,Activity,Staphylococcus aureus [17],Active
same,MIC,Staphylococcus aureus [18],8 µg/mL
C/C(=N\NC(=N)N)c1ccc(NC(=O)c2cccc(Oc3ccccc3)c2)cc1,MIC,Staphylococcus aureus [14],16 µg/mL
CCCCCCCCOc1ccc(NC(=O)Nc2ccc(/C(C)=N/NC(=N)N)cc2)cc1,MIC,Staphylococcus aureus [1],16 µg/mL
same,MIC,Staphylococcus aureus [2],16 µg/mL
same,MBC,Staphylococcus aureus [3],32 µg/mL
same,Activity,Staphylococcus aureus [4],Active
same,MIC,Staphylococcus aureus [5],16 µg/mL
same,MIC,Staphylococcus aureus [6],16 µg/mL
same,MBC,Staphylococcus aureus [7],32 µg/mL
same,MIC,Staphylococcus aureus [8],16 µg/mL
same,Activity,Staphylococcus aureus [9],Active
same,MBC,Staphylococcus aureus [10],32 µg/mL
same,MBC,Staphylococcus aureus [11],16 µg/mL
same,MBC,Staphylococcus aureus [12],16 µg/mL
same,MBC,Staphylococcus aureus [13],32 µg/mL
same,MIC,Staphylococcus aureus [14],32 µg/mL
same,MBC,Staphylococcus aureus [15],32 µg/mL
same,Activity,Staphylococcus aureus [16],Active
same,Activity,Staphylococcus aureus [17],Active
same,MIC,Staphylococcus aureus [18],16 µg/mL
CC(=O)NC[C@H]1CN(c2ccc(N3CCOCC3)c(F)c2)C(=O)O1 [LINEZOLID],MBC,Staphylococcus aureus [3],8 µg/mL
same,MBC,Staphylococcus aureus [7],16 µg/mL
same,MBC,Staphylococcus aureus [10],32 µg/mL
same,MBC,Staphylococcus aureus [11],32 µg/mL
same,MBC,Staphylococcus aureus [12],16 µg/mL
same,MBC,Staphylococcus aureus [13],32 µg/mL
same,MBC,Staphylococcus aureus [15],16 µg/mL
C/C(=N\NC(=N)N)c1ccc(NC(=O)Nc2nc3ccccc3s2)cc1,MIC,Staphylococcus aureus [14],10 µg/mL
C/C(=N\NC(=N)N)c1ccc(NC(=O)Cc2ccc(F)cc2)cc1,MIC,Staphylococcus aureus [14],16 µg/mL
C/C(=N\NC(=N)N)c1ccc(NC(=O)Cc2cc(F)cc(F)c2)cc1,MIC,Staphylococcus aureus [14],16 µg/mL
C/C(=N\NC(=N)N)c1ccc(NC(=O)c2cc(C)oc2C)cc1,MIC,Staphylococcus aureus [14],24 µg/mL
COc1ccc(C(=O)Nc2ccc(/C(C)=N/NC(=N)N)cc2)cc1OC,MIC,Staphylococcus aureus [14],16 µg/mL
C/C(=N\NC(=N)N)c1ccc(NC(=O)Nc2ccc(I)cc2)cc1,MIC,Staphylococcus aureus [14],10 µg/mL
CC(=O)Oc1ccccc1C(=O)Nc1ccc(/C(C)=N/NC(=N)N)cc1,MIC,Staphylococcus aureus [14],> 32 µg/mL
C/C(=N\NC(=N)N)c1ccc(NC(=O)Nc2ccc(OC3CCCC3)cc2)cc1,MIC,Staphylococcus aureus [1],64 µg/mL
same,MIC,Staphylococcus aureus [2],64 µg/mL
same,Activity,Staphylococcus aureus [4],Active
same,Activity,Staphylococcus aureus [9],Active
same,MBC,Staphylococcus aureus [11],128 µg/mL
same,MBC,Staphylococcus aureus [15],64 µg/mL
same,Activity,Staphylococcus aureus [16],Active
same,Activity,Staphylococcus aureus [17],Active
